The subject of assay [1] is HCT-8. The assay can be described thus: Cytotoxicity against human HCT8 cells by MTT assay. It is filed as functional, cell-based.
The test system of assay [2] is A2780. The assay can be described thus: Cytotoxicity against human A2780 cells by MTT assay. It is filed as functional, cell-based.
The test system of assay [3] is Bel-7402. In words: Cytotoxicity against human Bel7402 cells by MTT assay. The assay is classed as functional, cell-based.
Assay [4] concerns BGC-823. In words: Cytotoxicity against human BGC823 cells by MTT assay. The assay is classed as functional, cell-based.
Assay [5] concerns A549. In words: Cytotoxicity against human A549 cells by MTT assay. The assay is classed as functional, cell-based.
Assay [6] concerns Liver microsomes. The assay can be described thus: Antioxidant activity in rat liver microsome assessed as inhibition of Fe2+-cysteine-induced lipid peroxidation after 15 mins. The assay is classed as functional. In outline:
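Rat liver microsomes (1.0 mg microsomal protein in 1 mL 0.1 M PBS, pH 7.4) incubated with […] cysteine plus test sample, 37 °C, 15 min; peroxidation started with 0.05 mM FeSO4. […] Vitamin E positive control.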

The test system of assay [7] is Coxsackievirus. In words: Antiviral activity against Coxsackievirus B3 infected in african green monkey Vero cells assessed as inhibition of virus-induced cytopathic effect. The assay is classed as functional, organism-based. In outline: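 Confluent Vero monolayers infected with 100 TCID50 Cox B3; 1 h adsorption at 37 °C, PBS wash, then maintenance medium (MEM + 2% FBS) ± graded compound concentrations at 37 °C. CPE scored once virus control reached 4+; IC50 by Reed and Muench. Ribavirin positive control.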

The test system of assay [8] is BV-2. The assay can be described thus: Inhibition of LPS-induced nitric oxide production in […] BV2 cells after 24 hrs by spectrophotometry. The assay is classed as functional, cell-based. The conditions noted are these: Mus musculus, BV-2, 24 h. In outline:
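BV2 microglial cells pre-cultured 24 h, then exposed to a range of concentrations and stimulated with E. coli 055:B5 LPS (300 ng/mL) for 24 h. Nitrite in the supernatant was measured with Griess reagent (1% sulfanilamide in 5% H3PO4 plus 0.1% N-(1-naphthyl)ethylenediamine, 1:1) for 20 min at room temperature, read at 550 nm against a sodium nitrite standard curve. Untreated cells served as negative control and curcumin as positive control.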

The source made the active and inactive calls. The calls are words filed in the database; no cut-off is given here.

For `CC1=Cc2c(C(C)C)ccc(C)c2C(=O)C1=O`, the outcome in assay [1], in assay [2], in assay [3], in assay [4] and in assay [5] was inactive. Besides, the figures for the IC50 result in assay [6] and in assay [7] were “Not Active” and > 20 µM, respectively.

`CC1=C(O)C(=O)c2c(C)ccc3c(C)cnc1c23`: the result in assay [1], in assay [2], in assay [3], in assay [4] and in assay [5] was inactive. Also, the values for the IC50 in assay [6] (read-out: IC50) and in assay [7] were 3.9 µM and > 20 µM, respectively.

In the case of `Oc1ccccc1CN1CCCC[C@]1(O)c1cccnc1`, the result in assay [1], in assay [2], in assay [3], in assay [4] and in assay [5] was inactive.

For `COc1c(OC)c2nccc3c4ccccc4n(c1=O)c23` [4,5-DIMETHOXYCANTHIN-6-ONE], the result in assay [1], in assay [2], in assay [3], in assay [4] and in assay [5] was inactive. In addition, the IC50 entry in assay [6] is “Not Active”; in assay [7], 7.4 µM.

Take `Cc1cc2c(C(C)C)ccc(C)c2cc1O`: the result in assay [1], in assay [2], in assay [3], in assay [4] and in assay [5] was inactive. The results for the IC50 in assay [6] (read-out: IC50) and in assay [7] were 4.3 µM and 5.3 µM, respectively.

Consider VITAMIN E, for which the IC50 in assay [6] (read-out: IC50) is 54.2 µM.

As for `Oc1ccccc1CN1CCCC[C@@H]1c1cccnc1` [(2R)-N-HYDROXYBENZYLANABASINE], the outcome in assay [1], in assay [2], in assay [3], in assay [4] and in assay [5] was inactive. For the same molecule, the IC50 in assay [8] was > 20 µM.

In the case of `Oc1ccccc1CN1CCCCC1c1cccnc1` (racemic), the result in assay [1], in assay [2], in assay [3], in assay [4] and in assay [5] was inactive. The IC50 in assay [7] was > 20 µM.

In the case of `Oc1ccccc1CN1CCCC[C@@]1(O)c1cccnc1`, the outcome in assay [1], in assay [2], in assay [3], in assay [4] and in assay [5] was inactive.

As to `Cc1cc2c(c(O)c1O)[C@@H](C)CC[C@@H]2C(C)C` [(1S,4R)-7,8-DIHYDROXYCALAMENENE], the outcome in assay [1], in assay [2], in assay [3], in assay [4] and in assay [5] was inactive. The IC50 entry in assay [6] was “Not Active”; in assay [7], 7.4 µM.

For the molecule `Oc1ccccc1CN1CCCCC1(O)c1cccnc1` (racemic), the outcome in assay [1], in assay [2], in assay [3], in assay [4] and in assay [5] was inactive. Moreover, the IC50 in assay [7] is > 20 µM.

For the molecule `Cc1cc2c(C(C)C)cc(O)c(C=O)c2cc1O`, the outcome in assay [1], in assay [2], in assay [3], in assay [4] and in assay [5] was inactive. In addition, the IC50 was 14.7 µM in assay [6] (read-out: IC50) and 1.4 µM in assay [7].

`C[C@@H]1CC[C@@H]2C(C)(C)O[C@@H]3[C@H](C)C(=O)C=C1[C@@]32O`: the result in assay [1], in assay [2], in assay [3], in assay [4] and in assay [5] was inactive.

Turning to `CO[C@]1(C)C(=O)C=C(C(C)C)c2cc(C)c(O)cc21`, the outcome in assay [1], in assay [2], in assay [3], in assay [4] and in assay [5] was inactive. The IC50 in assay [6] (read-out: IC50) was 23.8 µM; in assay [7] it was > 20 µM.

In assay [8], `COc1cc(/C=C/C(=O)CC(=O)/C=C/c2ccc(O)c(OC)c2)ccc1O` [CURCUMIN] had an IC50 of 3.1 µM.

As for `CC1=C2OCC(C)c3ccc(C)c(c32)C(=O)C1=O` (stereo unspecified) [MANSONONE E], the result in assay [1], in assay [2], in assay [3], in assay [4] and in assay [5] was inactive. For the same molecule, the IC50 in assay [6] (read-out: IC50) was determined as 45.7 µM; in assay [7] it was 4.7 µM.

As to `NC(=O)c1ncn([C@@H]2O[C@H](CO)[C@@H](O)[C@H]2O)n1` [RIBAVIRIN], in assay [7], the IC50 was 222 µM.

In the case of `Oc1ccccc1CN1CCCC[C@H]1c1cccnc1` [(2S)-N-HYDROXYBENZYLANABASINE], the outcome in assay [1], in assay [2], in assay [3], in assay [4] and in assay [5] was inactive. In assay [8], this molecule yielded an IC50 of 6.7 µM.

`Cc1cc2c(cc1O)[C@@](C)(O)C(=O)C=C2C(C)C` [LACINILENE C]: the result in assay [1], in assay [2], in assay [3], in assay [4] and in assay [5] was inactive. In addition, the values for the IC50 in assay [6] (read-out: IC50) and in assay [7] were 39.8 µM and 15.4 µM, respectively.

As for `COC(=O)c1c(O)cc(C(C)C)c2cc(C)c(O)cc12`, the result in assay [1], in assay [2], in assay [3], in assay [4] and in assay [5] was inactive. The IC50 in assay [6] (read-out: IC50) amounted to 4.9 µM; in assay [7], 11.3 µM.

`Cc1cc2c(C(C)C)cc(O)c(C)c2cc1O`: the result in assay [1], in assay [2], in assay [3], in assay [4] and in assay [5] was inactive. Also, the figures for the IC50 in assay [6] (read-out: IC50) and in assay [7] were 3.8 µM and 10.1 µM, respectively.

`CC1=C2OC[C@@H](C)c3c(O)cc(C)c(c32)C(=O)C1=O`: the result in assay [1], in assay [2], in assay [3], in assay [4] and in assay [5] was inactive. Moreover, the IC50 in assay [6] (read-out: IC50) was determined as 17.8 µM; in assay [7] it was 3.1 µM.

The record behind these values is ChEMBL document CHEMBL2384959, “Sesquiterpenes and alkaloids from the roots of Alangium chinense” (J Nat Prod, 2013).
